# A selection: hits, their analogues and other compounds. The true share with any hit is near 3.2%.
# OX1R antag-1 = antagonists of human orexin 1 receptor; inhibition, % at 5 µM; AID 434989; CHO/OX1R cells, Fluo-8 calcium fluorescence, orexin A; actives 0.43% (n = 330,000); O43613;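 active = inhibition above its plate's threshold, mean inhibition of all tested compounds on the plate plus 3 SD, cut at about 37% in these data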;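 note: 0% = orexin A challenge wells and 100% = SB-334867-A antagonist wells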
# zfTRPN1 agonist = activates the zebrafish TRPN1 channel; activation, % at 3 µM; actives 0.18% (n = 220,000); HEK293 zebrafish TRPN1-YFP, Fluo-8 calcium fluorescence; 100% = response to 87 µM carbachol;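 active = activation above its plate's cutoff, the mean activation of test wells on that plate plus 3 SD, cut at about 19% in these data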;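 note: 0% = DMSO alone and 100% = 87 µM carbachol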
#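 Control set: carbachol 87 µM as high control, DMSO as low control; system: HEK293 stable line with zebrafish TRPN1-YFP; read-out: % activation versus carbachol response; detection: intracellular calcium fluorescence with Fluo-8; doses: single test compound dose, 3 µM nominal, 0.3% DMSO; schedule: dye 1 h 37 °C plus 30 min RT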
# GPR7 antag = antagonists of human GPR7 (neuropeptides B/W receptor 1); actives 1.1% (n = 290,000); inhibition, % at 4.4 µM; GPR7-expressing cells, fluorescence antagonist assay; AID 1861; in the data active = inhibition above about 16%, passing the limit was not always enough;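 note: cells stimulated with the agonist NPW; 0% = agonist with vehicle and 100% = vehicle without agonist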
# Target sequence (P48145 whole entry, looked up): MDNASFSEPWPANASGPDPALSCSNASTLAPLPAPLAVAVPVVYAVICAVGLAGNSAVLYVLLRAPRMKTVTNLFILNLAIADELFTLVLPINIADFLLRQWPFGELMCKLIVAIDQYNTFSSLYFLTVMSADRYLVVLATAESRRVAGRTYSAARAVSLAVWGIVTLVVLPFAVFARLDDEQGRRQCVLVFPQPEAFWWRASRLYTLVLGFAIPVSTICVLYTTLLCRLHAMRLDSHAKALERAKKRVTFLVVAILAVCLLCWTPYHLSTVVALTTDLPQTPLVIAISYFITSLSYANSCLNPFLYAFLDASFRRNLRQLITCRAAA
# CHO parental Ca = counter-screen for OX1R antagonists: effect in parental CHO cells; actives 0.63% (n = 330,000); parental CHO-K1, ATP-induced calcium, Fluo-8 fluorescence; inhibition, % at 5.6 µM; AID 463079;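 active = inhibition above that plate's mean sample inhibition plus 3 SD, cut at about 26% in these data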;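 note: 0% = ATP-challenged DMSO wells and 100% = DMSO wells without ATP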
#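 Test system: untransfected parental CHO cell line. Compound: one dose, 5.6 µM nominal. Detection: intracellular calcium via Fluo-8 no-wash fluorescent dye. Measure: % inhibition. Benchmarks: ATP-challenged DMSO wells low, unchallenged DMSO wells high.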
# OX1R antag-2 = blocks the human orexin 1 receptor. inhibition, % at 6.6 µM. O43613. OX1R-expressing cells, FRET antagonist read-out. actives 1.8% (n = 330,000); in the data active = inhibition mostly above about 38%, no sharp cut-off; inactive = mostly below about 40%;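 note: 0% = agonist challenge alone and 100% = reference antagonist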
# TRPML3 agonist = human mucolipin-3 channel agonism; Q8TDD5; activation, % at 3 µM; HEK293 TRPML3-YFP, Fluo-8 calcium fluorescence; 100% = the carbachol control signal; actives 0.29% (n = 220,000); AID 1448;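 active = activation above its plate's cutoff, the mean activation of the plate's test wells plus 3 SD, cut at about 12% in these data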;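 note: 0% = DMSO only wells and 100% = carbachol wells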
#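 Test system: HEK293 cells stably carrying human TRPML3-YFP; Doses: single dose, 3 µM final nominal compound, 0.3% DMSO final; Schedule: dye loading 1 h 37 °C then 30 min ambient, 125 s read; Technique: Fluo-8 calcium fluorescence; Benchmarks: high control carbachol 87 µM, low control DMSO.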
# Starred values were filed as active, the others as inactive; . = no result given.
SMILES,OX1R antag-1,zfTRPN1 agonist,GPR7 antag,CHO parental Ca,OX1R antag-2,TRPML3 agonist
CCCCn1c(N)c(N(CC(C)C)C(=O)CCS(=O)(=O)c2ccc(C)cc2)c(=O)[nH]c1=O,-24,.,.,-12,4,.
OC1(c2ccc(OC(F)F)cc2)CSC(=Nc2cccnc2)N1Cc1ccco1 (centres undefined),.,1,20*,.,.,2
CCN(CC)S(=O)(=O)c1ccc(NC(=O)CNC2CCCCC2)cc1,-15,.,6,-13,-15,.
CC(=O)Nc1ccc2nc3c(=O)n(C)c(=O)n(C)c3nc2c1,3,0,-7,-7,60*,1
CC(OC(=O)c1n[nH]c2ccccc12)C(=O)Nc1ccccc1[N+](=O)[O-] (centres undefined),12,.,.,-25,36*,.
COc1ccc(NC(=O)n2ncc3c(C)cccc32)cc1OC,-29,.,-2,-21,35*,.
CC12CCC(c3c(C(=O)O)nn(-c4ccccc4)c31)C2(C)C (centres undefined),17,1,-5,-4,41*,1
CCOC(=O)N1CCN(S(=O)(=O)c2ccc(C(=O)N(CCN(CC)CC)c3nc4ccc(C)cc4s3)cc2)CC1,-22,.,0,-11,4,.
CCCCn1c(=NC(=O)c2ccco2)c(C(=O)OCC)cc2c(=O)n3cccc(C)c3nc21,-30,1,-5,-5,30,0
COc1ccc(C(=O)Nc2ccccc2)cc1NC(=O)c1cccs1,.,.,-10,.,.,.
O=C(NCc1ccco1)c1cc2cc3ccc(Cl)cc3nc2o1,0,-1,-10,29,32,1
CCn1c(COc2ccc(Cl)cc2)nnc1SCC(=O)Nc1ccc2c(c1)OCO2,-7,-1,10,-14,29,-1
